# Reference: ChEMBL document CHEMBL3616459, “Antimicrobial peptides with potential for biofilm eradication: synthesis and structure activity relationship studies of battacin peptides” (J Med Chem, 2015)
# Positions of bridges follow the written chain, without caps; N, C: chain ends. Non-standard residues stand in square brackets, D forms with d. Residues, ends and D or L forms follow the SMILES beside them. *: point of attachment. Myristoyl = CCCCCCCCCCCCCC(=O)*; X1 = CC(C)=CCC/C(C)=C/C(=O)*; dDab = NCC[C@@H](N)C(=O)O; X2 = CCC(C)CCC(O)CC(=O)*; Dab = NCC[C@H](N)C(=O)O
# Key:
# [1] = system: Erwinia amylovora; assay: Antimicrobial activity against streptomycin-resistant Erwinia amylovora after 24 hrs by spectrophotometry; type: functional
# In short: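 Broth microdilution in Luria broth; overnight culture grown at 28 °C, adjusted to OD600 0.6, mixed 1:1 with a dilution series of peptide prepared in LB containing 0.5% acetic acid. Three replicates per concentration.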
# [2] = system: Pseudomonas aeruginosa; assay: Antimicrobial activity against Pseudomonas aeruginosa after 24 hrs by spectrophotometry; type: functional
# [3] = Hemolytic activity in mouse erythrocytes at 100 uM after 1 hr by spectrophotometry; type: ADME, cell-based, Erythrocyte; details: read-out: Activity
# In short: (§1)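 100 μL peptide (1 μM–1 mM in Tris buffer) plus 100 μL cells, incubated 1 h at 37 °C, triplicates. After centrifugation, supernatant A540 read. Percent hemolysis calculated relative to buffer (0%) and 0.1% Triton X-100 (100%) controls.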
# [4] = Antimicrobial activity against Pseudomonas syringae pv. actinidiae 16027 after 24 hrs by spectrophotometry; type: functional; details: Pseudomonas syringae, 16027, 24 h
# In short: (§2)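 Broth microdilution in Luria broth. Overnight culture from a single colony, grown at 28 °C (Ea1501, Psa) or 37 °C (E. coli, S. aureus), adjusted to OD600 0.6. Peptide dissolved in LB with 0.5% acetic acid as a dilution series; 50 μL peptide plus 50 μL culture per well, triplicates.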
# [5] = system: Escherichia coli; assay: Antimicrobial activity against Escherichia coli after 24 hrs by spectrophotometry; type: functional; in short: as §2
# [6] = system: Staphylococcus aureus; assay: Antimicrobial activity against Staphylococcus aureus after 24 hrs by spectrophotometry; type: functional; in short: as §2
# [7] = system: Erwinia amylovora; assay: Antimicrobial activity against Erwinia amylovora 1501 after 24 hrs by spectrophotometry; type: functional; details: Erwinia amylovora, 1501, 24 h; in short: as §2
# [8] = Hemolytic activity in mouse erythrocytes at 100 uM to 1 mM after 1 hr by spectrophotometry; type: ADME, cell-based, Erythrocyte; details: read-out: Activity; in short: as §1
Compound,MIC [1],MIC [2],"hemolysis at 1 h, 100 µM [3]",MIC [4],MIC [5],MIC [6],MIC [7],"hemolysis at 1 h, 100 µM [8]"
CC(C)C[C@@H]1NC(=O)[C@H](CCN)NC(=O)[C@H](CCN)NC(=O)[C@@H](Cc2ccccc2)NC(=O)[C@H](CC(C)C)NC(=O)[C@H](CCN)NC(=O)[C@@H](NC(=O)[C@@H](CCN)NC(=O)OCC2c3ccccc3-c3ccccc32)CCNC1=O,32 µM,2 µM,41%,19 µM,19 µM,2 µM,19 µM,–
CCC(C)CCC(=O)N[C@H](CCN)C(=O)N[C@H]1CCNC(=O)[C@H](CC(C)C)NC(=O)[C@H](CCN)NC(=O)[C@H](CCN)NC(=O)[C@@H](Cc2ccccc2)NC(=O)[C@H](CC(C)C)NC(=O)[C@H](CCN)NC1=O (some centres undefined),25 µM,2.5 µM,–,5 µM,15 µM,101 µM,15 µM,2.02%
CC(C)=CCC/C(C)=C/C(=O)N[C@H](CCN)C(=O)N[C@H]1CCNC(=O)[C@H](CC(C)C)NC(=O)[C@H](CCN)NC(=O)[C@H](CCN)NC(=O)[C@@H](Cc2ccccc2)NC(=O)[C@H](CC(C)C)NC(=O)[C@H](CCN)NC1=O,488 µM,10 µM,–,49 µM,98 µM,98 µM,98 µM,–
CCCCCCCCCCCCCC(=O)N[C@H](CCN)C(=O)N[C@H]1CCNC(=O)[C@H](CC(C)C)NC(=O)[C@H](CCN)NC(=O)[C@H](CCN)NC(=O)[C@@H](Cc2ccccc2)NC(=O)[C@H](CC(C)C)NC(=O)[C@H](CCN)NC1=O,23 µM,92 µM,–,46 µM,92 µM,92 µM,92 µM,–
CCCCCCCCCCCCCC(=O)N[C@H](CCCCN)C(=O)N[C@H]1CCCCNC(=O)[C@H](CC(C)C)NC(=O)[C@H](CCCCN)NC(=O)[C@H](CCCCN)NC(=O)[C@@H](Cc2ccccc2)NC(=O)[C@H](CC(C)C)NC(=O)[C@H](CCCCN)NC1=O,20 µM,409 µM,–,12 µM,81 µM,81 µM,81 µM,–
CCC(C)CCC(=O)N[C@H](CCN)C(=O)N[C@@H](CCN)C(=O)N[C@@H](CCN)C(=O)N[C@@H](CC(C)C)C(=O)N[C@H](Cc1ccccc1)C(=O)N[C@@H](CCN)C(=O)N[C@@H](CCN)C(=O)N[C@@H](C)C(=O)O (some centres undefined),–,5 µM,–,10 µM,15 µM,5 µM,–,–
CCC(C)CCC(=O)N[C@H](CCN)C(=O)N[C@@H](CCN)C(=O)N[C@@H](CCN)C(=O)N[C@@H](CC(C)C)C(=O)N[C@H](Cc1ccccc1)C(=O)N[C@@H](CCN)C(=O)N[C@@H](C)C(=O)N[C@@H](CC(C)C)C(=O)O (some centres undefined),–,5 µM,–,2.5 µM,5 µM,5 µM,–,–
CCC(C)CCC(=O)N[C@H](CCN)C(=O)N[C@@H](CCN)C(=O)N[C@@H](CCN)C(=O)N[C@@H](CC(C)C)C(=O)N[C@H](Cc1ccccc1)C(=O)N[C@@H](C)C(=O)N[C@@H](CCN)C(=O)N[C@@H](CC(C)C)C(=O)O (some centres undefined),–,50 µM,–,100 µM,100 µM,500 µM,–,–
CCC(C)CCC(=O)N[C@H](CCN)C(=O)N[C@@H](CCN)C(=O)N[C@@H](CCN)C(=O)N[C@@H](CC(C)C)C(=O)N[C@@H](C)C(=O)N[C@@H](CCN)C(=O)N[C@@H](CCN)C(=O)N[C@@H](CC(C)C)C(=O)O (some centres undefined),–,> 1000 µM,–,> 1000 µM,25 µM,25 µM,–,–
CCC(C)CCC(=O)N[C@H](CCN)C(=O)N[C@@H](CCN)C(=O)N[C@@H](CCN)C(=O)N[C@@H](C)C(=O)N[C@H](Cc1ccccc1)C(=O)N[C@@H](CCN)C(=O)N[C@@H](CCN)C(=O)N[C@@H](CC(C)C)C(=O)O (some centres undefined),–,> 1000 µM,–,> 1000 µM,500 µM,> 1000 µM,–,–
CCC(C)CCC(=O)N[C@H](CCN)C(=O)N[C@@H](CCN)C(=O)N[C@@H](C)C(=O)N[C@@H](CC(C)C)C(=O)N[C@H](Cc1ccccc1)C(=O)N[C@@H](CCN)C(=O)N[C@@H](CCN)C(=O)N[C@@H](CC(C)C)C(=O)O (some centres undefined),–,10 µM,–,25 µM,25 µM,25 µM,–,–
CCC(C)CCC(=O)N[C@H](CCN)C(=O)N[C@@H](C)C(=O)N[C@@H](CCN)C(=O)N[C@@H](CC(C)C)C(=O)N[C@H](Cc1ccccc1)C(=O)N[C@@H](CCN)C(=O)N[C@@H](CCN)C(=O)N[C@@H](CC(C)C)C(=O)O (some centres undefined),–,2.5 µM,–,2.5 µM,25 µM,2.5 µM,–,–
CCC(C)CCC(=O)N[C@@H](C)C(=O)N[C@@H](CCN)C(=O)N[C@@H](CCN)C(=O)N[C@@H](CC(C)C)C(=O)N[C@H](Cc1ccccc1)C(=O)N[C@@H](CCN)C(=O)N[C@@H](CCN)C(=O)N[C@@H](CC(C)C)C(=O)O (some centres undefined),–,25 µM,–,100 µM,500 µM,> 1000 µM,–,–
CC(C)CCCC(=O)N[C@H](CCN)C(=O)N[C@@H](CCN)C(=O)N[C@@H](CC(C)C)C(=O)N[C@H](Cc1ccccc1)C(=O)N[C@@H](CCN)C(N)=O,–,1 µM,–,1 µM,10 µM,2.5 µM,–,1.14%
CC(C)C[C@H](NC(=O)[C@H](CCN)NC(=O)[C@H](CCN)NC(=O)[C@@H](Cc1ccccc1)NC(=O)[C@H](CC(C)C)NC(=O)[C@H](CCN)NC(=O)[C@H](CCN)NC(=O)[C@H](N)CCN)C(N)=O (H-[dDab][Dab][Dab]L[dF][Dab][Dab]L-NH2),–,2.5 µM,–,5 µM,100 µM,> 1000 µM,–,–
CCCCCCCCCCCCCC(=O)N[C@H](CCN)C(=O)N[C@@H](CCN)C(=O)N[C@@H](CCN)C(=O)N[C@@H](CC(C)C)C(=O)N[C@H](Cc1ccccc1)C(=O)N[C@@H](CCN)C(=O)N[C@@H](CCN)C(=O)N[C@@H](CC(C)C)C(N)=O (Myristoyl-[dDab][Dab][Dab]L[dF][Dab][Dab]L-NH2),14 µM,14 µM,–,14 µM,5 µM,5 µM,9 µM,76.9%
CCCCCCCCCCCCCC(=O)N[C@H](CCCCN)C(=O)N[C@@H](CCCCN)C(=O)N[C@@H](CCCCN)C(=O)N[C@@H](CC(C)C)C(=O)N[C@H](Cc1ccccc1)C(=O)N[C@@H](CCCCN)C(=O)N[C@@H](CCCCN)C(=O)N[C@@H](CC(C)C)C(N)=O (Myristoyl-[dK]KKL[dF]KKL-NH2),12 µM,12 µM,–,12 µM,12 µM,1 µM,12 µM,–
CC(C)=CCC/C(C)=C/C(=O)N[C@H](CCN)C(=O)N[C@@H](CCN)C(=O)N[C@@H](CCN)C(=O)N[C@@H](CC(C)C)C(=O)N[C@H](Cc1ccccc1)C(=O)N[C@@H](CCN)C(=O)N[C@@H](CCN)C(=O)N[C@@H](CC(C)C)C(N)=O (X1-[dDab][Dab][Dab]L[dF][Dab][Dab]L-NH2),48 µM,48 µM,–,14 µM,24 µM,48 µM,24 µM,–
CCC(C)CCC(O)CC(=O)N[C@H](CCN)C(=O)N[C@H]1CCNC(=O)[C@H](CC(C)C)NC(=O)[C@H](CCN)NC(=O)[C@H](CCN)NC(=O)[C@@H](Cc2ccccc2)NC(=O)[C@H](CC(C)C)NC(=O)[C@H](CCN)NC1=O (some centres undefined) (X2-[dDab][Dab][Dab]L[dF][Dab][Dab]L; lactam 2-C),24 µM,5 µM,–,5 µM,10 µM,> 50 µM,24 µM,–
CN[C@@H]1[C@H](O[C@H]2[C@H](O[C@H]3[C@H](O)[C@@H](O)[C@H](N=C(N)N)[C@@H](O)[C@@H]3N=C(N)N)O[C@@H](C)[C@]2(O)C=O)O[C@@H](CO)[C@H](O)[C@H]1O [STREPTOMYCIN],500 µM,–,–,1 µM,1 µM,–,1 µM,–
GENTAMICIN,–,< 1 µM,–,–,–,2.5 µM,–,–
